Assay results taken from ChEMBL document CHEMBL1250448, “Inhibitor hijacking of Akt activation” (Nat Chem Biol, 2009).
Calls of active or inactive are those of the source. No cut-off for these calls is given here.

Columns and labels:
[1] = molecular target: Serine/threonine-protein kinase PAK 3 (Homo sapiens) (UniProt O75914); test: Inhibition of PAK3 at 1 uM in presence of 10 uM ATP by Select Screen kinase assay relative to untreated control
[2] = molecular target: T1, RAC-alpha serine/threonine-protein kinase (Homo sapiens, UniProt P31749); test: Induction of AKT1 Thr308 phosphorylation expressed in IGF1-stimulated HEK293 cells treated 20 mins before IGF1 stimulation by immunoblotting; format: cell-based
Outline: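 HEK293 cells (not transfected), serum-starved overnight, then given inhibitor for 20 min before 50 ng/ml IGF-1 for a further 10 min. Cells detached in ice-cold Ca/Mg-free PBS with 0.04% EDTA and lysed in Tris pH 7.5 Triton buffer with protease/phosphatase inhibitors. Lysates cleared at 14000 g, protein equalised by Bradford, and pThr308, pSer473 and GSK3β pSer9 read by immunoblot with ECL.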

[3] = molecular target: T1, RAC-alpha serine/threonine-protein kinase; test: Inhibition of wild type AKT1 expressed in HEK293 cells assessed as reduction of IGF1-induced GSK3-beta Ser9 phosphorylation treated 20 mins before IGF1 stimulation by immunoblotting; format: cell-based
Outline: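 Untransfected HEK293 cells carrying endogenous Akt were serum-starved overnight. They were treated with compound for 20 min, then stimulated with 50 ng/ml IGF-1 for 10 min. DMSO stocks were diluted 1:1000. Lysates in Tris pH 7.5/Triton buffer with phosphatase inhibitors were immunoblotted for GSK3β Ser9 and Akt Thr308/Ser473 phosphorylation, read by ECL.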

[4] = molecular target: Tyrosine-protein kinase ABL1 (Homo sapiens) (UniProt P00519); test: Inhibition of ABL1 at 1 uM in presence of 10 uM ATP by Select Screen kinase assay relative to untreated control
Outline: (§1)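 Single-point screen at 1 μM against a panel of 220 purified kinases, run by Invitrogen staff as a SelectScreen profiling service. Read-out is percent inhibition of kinase activity.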

[5] = molecular target: Serine/threonine-protein kinase MRCK alpha (Homo sapiens) (UniProt Q5VT25); test: Inhibition of CDC42 binding protein alpha at 1 uM in presence of 10 uM ATP by Select Screen kinase assay relative to untreated control; outline: as §1
[6] = molecular target: Glycogen synthase kinase-3 beta (Homo sapiens) (UniProt P49841); test: Inhibition of GSK3B at 1 uM in presence of 10 uM ATP by Select Screen kinase assay relative to untreated control
Outline: (§2)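 Part of a 220-kinase panel of purified kinases, each tested with compound at 1 μM. Percent inhibition was measured in the Invitrogen SelectScreen profiling assay.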

[7] = molecular target: Ephrin type-B receptor 4 (Homo sapiens) (UniProt P54760); test: Inhibition of EPHB4 at 1 uM in presence of 10 uM ATP by Select Screen kinase assay relative to untreated control; outline: as §1
[8] = molecular target: Protein kinase C alpha type (Homo sapiens) (UniProt P17252); test: Inhibition of PRKCA at 1 uM in presence of 10 uM ATP by Select Screen kinase assay relative to untreated control
[9] = molecular target: Serine/threonine-protein kinase Nek2 (Homo sapiens) (UniProt P51955); test: Inhibition of NEK2 at 1 uM in presence of 10 uM ATP by Select Screen kinase assay relative to untreated control
[10] = molecular target: Serine/threonine-protein kinase Sgk2 (Homo sapiens) (UniProt Q9HBY8); test: Inhibition of SGK2 at 1 uM in presence of 10 uM ATP by Select Screen kinase assay relative to untreated control
Outline: (§3)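 Commercial SelectScreen profiling panel of 220 purified kinases. Each kinase was tested at a single inhibitor concentration of 1 μM, and activity was expressed as percent inhibition.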

[11] = molecular target: Calcium/calmodulin-dependent protein kinase type IV (Homo sapiens) (UniProt Q16566); test: Inhibition of CAMK4 at 1 uM in presence of 10 uM ATP by Select Screen kinase assay relative to untreated control; outline: as §1
[12] = system: Tyrosine-protein kinase ABL1 (Homo sapiens), P00519 [Y253F]; test: Inhibition of ABL1 Y253F mutant at 1 uM in presence of 10 uM ATP by Select Screen kinase assay relative to untreated control; outline: as §1
[13] = molecular target: Serine/threonine-protein kinase PAK 4 (Homo sapiens) (UniProt O96013); test: Inhibition of PAK4 at 1 uM in presence of 10 uM ATP by Select Screen kinase assay relative to untreated control
[14] = system: Tyrosine-protein kinase ABL1 (Homo sapiens), P00519 [E255K]; test: Inhibition of ABL1 E255K mutant at 1 uM in presence of 10 uM ATP by Select Screen kinase assay relative to untreated control; outline: as §1
[15] = molecular target: Platelet-derived growth factor receptor beta (Homo sapiens) (UniProt P09619); test: Inhibition of PDGFRbeta at 1 uM in presence of 100 uM ATP by Select Screen kinase assay relative to untreated control
[16] = molecular target: Mitogen-activated protein kinase kinase kinase kinase 4 (Homo sapiens) (UniProt O95819); test: Inhibition of MAP4K4 at 1 uM in presence of 10 uM ATP by Select Screen kinase assay relative to untreated control
[17] = molecular target: Serine/threonine-protein kinase Chk1 (Homo sapiens) (UniProt O14757); test: Inhibition of CHEK1 at 1 uM in presence of 10 uM ATP by Select Screen kinase assay relative to untreated control; outline: as §1
[18] = molecular target: Serine/threonine-protein kinase BRSK1 (Homo sapiens) (UniProt Q8TDC3); test: Inhibition of BRSK1 at 1 uM in presence of 10 uM ATP by Select Screen kinase assay relative to untreated control; outline: as §1
[19] = molecular target: SRSF protein kinase 3 (Homo sapiens) (UniProt Q9UPE1); test: Inhibition of STK23 at 1 uM in presence of 10 uM ATP by Select Screen kinase assay relative to untreated control; outline: as §3
[20] = system: Receptor-type tyrosine-protein kinase FLT3 (Homo sapiens), P36888 [D835Y]; test: Inhibition of FLT3 D835Y mutant at 1 uM in presence of 10 uM ATP by Select Screen kinase assay relative to untreated control; outline: as §2
[21] = molecular target: Receptor-type tyrosine-protein kinase FLT3 (Homo sapiens) (UniProt P36888); test: Inhibition of FLT3 at 1 uM in presence of 10 uM ATP by Select Screen kinase assay relative to untreated control
Outline: (§4)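 Single-concentration profiling at 1 μM against a panel of 220 purified kinases, run as an outsourced SelectScreen kinase profiling service. Activity is expressed as percent inhibition.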

[22] = molecular target: Insulin receptor (Homo sapiens) (UniProt P06213); test: Inhibition of INSR at 1 uM in presence of 10 uM ATP by Select Screen kinase assay relative to untreated control
[23] = molecular target: Ribosomal protein S6 kinase alpha-2 (Homo sapiens) (UniProt Q15349); test: Inhibition of RPS6KA2 at 1 uM in presence of 10 uM ATP by Select Screen kinase assay relative to untreated control
[24] = molecular target: Tyrosine-protein kinase Mer (Homo sapiens) (UniProt Q12866); test: Inhibition of MERTK at 1 uM in presence of 10 uM ATP by Select Screen kinase assay relative to untreated control; outline: as §4
Chain of Tyrosine-protein kinase Mer (Homo sapiens) (Q12866 whole entry): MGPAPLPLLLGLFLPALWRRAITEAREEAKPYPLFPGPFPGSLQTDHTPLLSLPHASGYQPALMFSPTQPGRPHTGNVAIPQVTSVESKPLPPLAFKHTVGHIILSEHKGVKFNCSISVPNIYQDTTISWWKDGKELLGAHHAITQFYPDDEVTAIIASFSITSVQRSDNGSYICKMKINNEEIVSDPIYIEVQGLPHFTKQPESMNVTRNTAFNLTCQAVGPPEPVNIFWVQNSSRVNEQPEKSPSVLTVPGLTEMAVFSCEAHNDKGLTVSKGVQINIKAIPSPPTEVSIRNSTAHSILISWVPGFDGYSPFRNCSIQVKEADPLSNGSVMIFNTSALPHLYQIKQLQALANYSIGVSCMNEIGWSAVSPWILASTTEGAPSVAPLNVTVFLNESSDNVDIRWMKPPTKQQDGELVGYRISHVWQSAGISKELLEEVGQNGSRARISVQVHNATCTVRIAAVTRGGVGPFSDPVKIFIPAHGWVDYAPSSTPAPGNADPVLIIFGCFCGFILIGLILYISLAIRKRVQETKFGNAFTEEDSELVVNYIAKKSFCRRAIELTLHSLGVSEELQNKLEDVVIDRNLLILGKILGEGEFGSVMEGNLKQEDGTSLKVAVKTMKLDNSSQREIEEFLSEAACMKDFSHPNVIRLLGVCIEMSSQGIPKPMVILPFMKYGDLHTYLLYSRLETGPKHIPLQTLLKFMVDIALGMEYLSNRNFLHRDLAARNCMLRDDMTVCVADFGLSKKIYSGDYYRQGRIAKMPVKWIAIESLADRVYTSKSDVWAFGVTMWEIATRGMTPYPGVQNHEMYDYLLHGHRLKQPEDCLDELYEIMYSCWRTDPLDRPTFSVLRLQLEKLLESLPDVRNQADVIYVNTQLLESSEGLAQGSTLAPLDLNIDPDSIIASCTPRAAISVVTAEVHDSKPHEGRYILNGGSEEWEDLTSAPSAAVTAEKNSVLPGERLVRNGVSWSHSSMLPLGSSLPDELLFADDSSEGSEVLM

T1 sequence (P31749 whole entry): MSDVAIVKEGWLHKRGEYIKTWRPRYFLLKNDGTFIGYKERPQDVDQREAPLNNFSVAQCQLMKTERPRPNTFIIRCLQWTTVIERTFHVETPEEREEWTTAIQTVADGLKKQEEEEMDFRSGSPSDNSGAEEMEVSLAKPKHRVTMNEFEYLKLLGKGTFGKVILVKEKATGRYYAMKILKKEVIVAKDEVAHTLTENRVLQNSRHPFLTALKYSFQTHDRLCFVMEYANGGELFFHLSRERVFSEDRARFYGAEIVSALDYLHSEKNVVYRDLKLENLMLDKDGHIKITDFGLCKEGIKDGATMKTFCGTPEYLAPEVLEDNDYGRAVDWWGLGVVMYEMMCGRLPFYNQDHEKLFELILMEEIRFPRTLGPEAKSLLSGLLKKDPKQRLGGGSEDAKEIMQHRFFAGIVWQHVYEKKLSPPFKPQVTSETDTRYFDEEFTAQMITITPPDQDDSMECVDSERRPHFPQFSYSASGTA
Chain of Insulin receptor (Homo sapiens) (P06213 28-758 limits assumed): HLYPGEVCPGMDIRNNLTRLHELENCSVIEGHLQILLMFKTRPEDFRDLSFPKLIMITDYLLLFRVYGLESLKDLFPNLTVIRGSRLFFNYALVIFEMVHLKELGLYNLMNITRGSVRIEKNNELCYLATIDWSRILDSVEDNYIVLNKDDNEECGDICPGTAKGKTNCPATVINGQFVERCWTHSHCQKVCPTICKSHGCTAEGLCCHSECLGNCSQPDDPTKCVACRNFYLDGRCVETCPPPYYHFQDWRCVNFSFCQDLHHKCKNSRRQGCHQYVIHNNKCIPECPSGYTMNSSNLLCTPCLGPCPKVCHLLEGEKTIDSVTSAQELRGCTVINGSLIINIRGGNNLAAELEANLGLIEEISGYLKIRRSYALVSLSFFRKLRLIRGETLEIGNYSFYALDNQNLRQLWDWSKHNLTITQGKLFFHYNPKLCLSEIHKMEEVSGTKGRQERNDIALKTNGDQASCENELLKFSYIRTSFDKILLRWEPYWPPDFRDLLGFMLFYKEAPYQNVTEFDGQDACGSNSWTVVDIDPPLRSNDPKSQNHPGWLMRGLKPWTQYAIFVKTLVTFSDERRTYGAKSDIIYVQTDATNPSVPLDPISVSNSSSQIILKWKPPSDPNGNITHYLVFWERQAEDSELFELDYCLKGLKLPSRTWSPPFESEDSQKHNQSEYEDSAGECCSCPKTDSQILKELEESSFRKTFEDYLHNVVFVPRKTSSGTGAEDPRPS
Chain of Insulin receptor (Homo sapiens) (P06213 763-1382 limits assumed): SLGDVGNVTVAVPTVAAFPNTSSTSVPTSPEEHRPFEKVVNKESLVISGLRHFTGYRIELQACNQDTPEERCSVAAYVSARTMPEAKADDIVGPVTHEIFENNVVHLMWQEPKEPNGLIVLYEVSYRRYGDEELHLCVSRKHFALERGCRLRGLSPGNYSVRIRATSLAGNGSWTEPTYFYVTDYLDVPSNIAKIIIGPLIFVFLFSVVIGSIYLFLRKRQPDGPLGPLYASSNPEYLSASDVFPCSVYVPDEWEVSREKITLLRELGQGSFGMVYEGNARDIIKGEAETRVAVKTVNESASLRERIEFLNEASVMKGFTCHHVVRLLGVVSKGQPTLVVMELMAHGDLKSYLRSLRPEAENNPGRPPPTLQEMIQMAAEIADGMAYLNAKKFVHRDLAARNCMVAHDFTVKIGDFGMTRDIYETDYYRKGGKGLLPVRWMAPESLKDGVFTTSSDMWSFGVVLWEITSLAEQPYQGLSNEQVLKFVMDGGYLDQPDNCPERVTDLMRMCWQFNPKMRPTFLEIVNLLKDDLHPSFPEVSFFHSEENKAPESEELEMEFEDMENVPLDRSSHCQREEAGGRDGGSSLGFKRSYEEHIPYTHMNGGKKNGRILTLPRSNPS
Chain of Serine/threonine-protein kinase Sgk2 (Homo sapiens) (Q9HBY8 whole entry): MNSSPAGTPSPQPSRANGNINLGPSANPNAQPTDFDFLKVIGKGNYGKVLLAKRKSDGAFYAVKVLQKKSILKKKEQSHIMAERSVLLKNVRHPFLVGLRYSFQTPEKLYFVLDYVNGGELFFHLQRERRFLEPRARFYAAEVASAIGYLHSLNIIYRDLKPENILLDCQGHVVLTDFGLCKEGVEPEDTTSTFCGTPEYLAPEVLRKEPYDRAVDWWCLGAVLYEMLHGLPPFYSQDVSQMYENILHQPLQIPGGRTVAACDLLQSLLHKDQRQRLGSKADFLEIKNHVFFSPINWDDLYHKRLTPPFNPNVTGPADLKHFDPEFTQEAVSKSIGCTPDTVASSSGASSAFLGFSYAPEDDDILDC
Chain of SRSF protein kinase 3 (Homo sapiens) (Q9UPE1 whole entry): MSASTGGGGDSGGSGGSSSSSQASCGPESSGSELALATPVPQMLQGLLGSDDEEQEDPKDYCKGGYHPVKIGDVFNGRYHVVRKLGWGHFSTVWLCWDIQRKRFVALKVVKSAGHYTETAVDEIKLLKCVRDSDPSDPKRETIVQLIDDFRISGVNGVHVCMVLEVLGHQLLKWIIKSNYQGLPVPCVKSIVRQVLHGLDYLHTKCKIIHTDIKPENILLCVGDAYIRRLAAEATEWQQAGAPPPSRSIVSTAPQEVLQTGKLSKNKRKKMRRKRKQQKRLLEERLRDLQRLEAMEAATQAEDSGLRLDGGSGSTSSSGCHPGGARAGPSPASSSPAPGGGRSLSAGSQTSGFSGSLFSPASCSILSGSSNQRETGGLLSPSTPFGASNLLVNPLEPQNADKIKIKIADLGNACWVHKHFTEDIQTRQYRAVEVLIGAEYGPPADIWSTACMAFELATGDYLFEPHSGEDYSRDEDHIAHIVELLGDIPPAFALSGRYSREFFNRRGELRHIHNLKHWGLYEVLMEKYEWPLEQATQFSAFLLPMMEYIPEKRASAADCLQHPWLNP
Chain of Serine/threonine-protein kinase Chk1 (Homo sapiens) (O14757 whole entry): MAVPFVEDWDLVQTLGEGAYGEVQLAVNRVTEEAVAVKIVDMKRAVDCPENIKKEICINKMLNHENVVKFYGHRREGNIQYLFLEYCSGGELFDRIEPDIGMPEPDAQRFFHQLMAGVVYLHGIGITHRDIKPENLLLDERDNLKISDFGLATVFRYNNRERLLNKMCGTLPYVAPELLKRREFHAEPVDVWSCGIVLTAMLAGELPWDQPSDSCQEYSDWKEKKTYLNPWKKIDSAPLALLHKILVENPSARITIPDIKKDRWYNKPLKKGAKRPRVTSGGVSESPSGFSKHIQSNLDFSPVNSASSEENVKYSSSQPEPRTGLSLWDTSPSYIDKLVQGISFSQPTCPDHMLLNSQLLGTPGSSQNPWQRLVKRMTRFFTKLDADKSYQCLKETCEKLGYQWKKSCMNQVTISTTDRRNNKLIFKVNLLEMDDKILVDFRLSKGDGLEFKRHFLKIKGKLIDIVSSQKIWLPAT
Chain of Serine/threonine-protein kinase PAK 3 (Homo sapiens) (O75914 whole entry, looked up): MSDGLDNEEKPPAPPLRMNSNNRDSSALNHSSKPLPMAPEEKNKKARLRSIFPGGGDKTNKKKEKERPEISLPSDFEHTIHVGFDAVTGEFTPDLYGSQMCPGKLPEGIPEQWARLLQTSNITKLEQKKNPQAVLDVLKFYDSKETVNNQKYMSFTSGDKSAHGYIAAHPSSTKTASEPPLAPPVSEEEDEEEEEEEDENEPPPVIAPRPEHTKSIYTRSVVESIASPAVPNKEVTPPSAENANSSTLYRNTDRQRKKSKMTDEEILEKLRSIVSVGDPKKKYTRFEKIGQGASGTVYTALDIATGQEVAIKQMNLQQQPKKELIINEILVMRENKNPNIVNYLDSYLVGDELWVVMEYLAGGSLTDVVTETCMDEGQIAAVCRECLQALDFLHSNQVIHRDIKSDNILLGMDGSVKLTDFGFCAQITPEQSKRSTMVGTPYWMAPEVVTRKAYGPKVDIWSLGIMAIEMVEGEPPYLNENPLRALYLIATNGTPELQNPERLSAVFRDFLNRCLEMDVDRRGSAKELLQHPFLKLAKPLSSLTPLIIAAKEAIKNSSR

| SMILES | inhibition [1] [%] | Activity [2] | inhibition [3] | inhibition [4] [%] | inhibition [5] [%] | inhibition [6] [%] | inhibition [7] [%] | inhibition [8] [%] | inhibition [9] [%] | inhibition [10] [%] | inhibition [11] [%] | inhibition [12] [%] | inhibition [13] [%] | inhibition [14] [%] | inhibition [15] [%] | inhibition [16] [%] | inhibition [17] [%] | inhibition [18] [%] | inhibition [19] [%] | inhibition [20] [%] | further results |
| --- | --- | --- | --- | --- | --- | --- | --- | --- | --- | --- | --- | --- | --- | --- | --- | --- | --- | --- | --- | --- | --- |
| Cc1n[nH]c2ccc(-c3cncc(OC[C@@H](N)Cc4c[nH]c5ccccc45)c3)cc12 | 45 | Active | Active |  |  |  |  |  |  |  |  |  |  |  |  |  |  |  |  |  |  |
| CCCc1cc(-c2cncc(OC[C@@H](N)Cc3c[nH]c4ccccc34)c2)cc2c(C)n[nH]c12 |  | inactive | inactive |  |  |  |  |  |  |  |  |  |  |  |  |  |  |  |  |  |  |
| O=C(NCCCNc1nc(Nc2cccc(NC(=O)N3CCCC3)c2)ncc1I)c1cccs1 | -2 |  |  | 37 | 19 | 69 | 8 | 61 | 33 | 25 | 8 | 36 | 42 | 26 | 84 | 39 | 75 | 75 | 6 | 100 | inhibition [21]: 95%; inhibition [22]: 7%; inhibition [23]: 63%; inhibition [24]: 17% |
| COc1ccccc1N1CCN(c2ncnc3[nH]nc(Br)c23)CC1 |  |  |  | 12 | -3 | 67 | 11 | 21 | 21 | 10 | 0 | 12 | 9 | 5 | 2 | 73 | 19 | 29 | 3 | 71 | inhibition [21]: 60%; inhibition [22]: 3%; inhibition [23]: 55%; inhibition [24]: 16% |
